From ChEMBL document CHEMBL1155758, “Heliotropium huascoense resin exudate: chemical constituents and defensive properties” (J Nat Prod, 2001)
The source made the active and inactive calls. The calls are words filed in the database; no cut-off is given here.

What was measured:
Spodoptera littoralis [1] = assay: Antifeedant activity against fifth instar Spodoptera littoralis L6 larvae assessed as weight gain at 20 ug/insect, po relative to control; assay type: functional
Procedure, shortened: (§1)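 Larval consumption and biomass gain were expressed as % of control. Significance versus control was tested at p < 0.05 with LSD. A second ANCOVA was run on biomass gain with food consumption as covariate to detect postingestive effects.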

[2] = tested on: Leptinotarsa decemlineata; assay: Antifeedant activity against Leptinotarsa decemlineata adults at 50 ug/cm'2 by choice test; assay type: functional
Procedure, shortened: (§2)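 Choice feeding bioassay using adult beetles, newly emerged fifth-instar larvae or apterous adult aphids. Percent feeding inhibition (FI) and percent settling inhibition (SI) were calculated as previously described. Compounds giving FR/SI > 50% were taken into a dose-response test, with EC50 (dose giving 50% feeding reduction) obtained by linear regression of %FR or %SI on log dose.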

Spodoptera littoralis [3] = assay: Antifeedant activity against fifth instar Spodoptera littoralis L6 larvae at 50 ug/cm'2; assay type: functional; procedure, shortened: as §2
Myzus persicae = assay: Antifeedant activity against Myzus persicae apterous adults; assay type: functional, organism-based; procedure, shortened: as §2
Spodoptera littoralis [4] = assay: Antifeedant activity against fifth instar Spodoptera littoralis L6 larvae assessed as food consumption at 20 ug/insect, po relative to control; assay type: functional; procedure, shortened: as §1
[5] = tested on: Leptinotarsa decemlineata; assay: Antifeedant activity against Leptinotarsa decemlineata adults by choice test; assay type: functional, organism-based; procedure, shortened: as §2
Spodoptera littoralis [6] = assay: Antifeedant activity against fifth instar Spodoptera littoralis L6 larvae; assay type: functional, organism-based; procedure, shortened: as §2
[7] = tested on: Leptinotarsa decemlineata; assay: Antifeedant activity against Leptinotarsa decemlineata adults at 50 ug/cm'2 by no-choice test; assay type: functional
[8] = tested on: Leptinotarsa decemlineata; assay: Insecticidal activity against Leptinotarsa decemlineata adults assessed as mortality at 10 ug/insect dosed in to hemolymph injection after 72 hrs; assay type: functional
Procedure, shortened: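 Adult Colorado potato beetles, 20 per compound, each injected into the hemolymph with 10 µg of compound dissolved in DMSO. Mortality was scored for up to 3 days after injection. Percent mortality was analysed with contingency tables and corrected by Abbott's formula.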

[9] = tested on: Leptinotarsa decemlineata; assay: Antifeedant activity against Leptinotarsa decemlineata adults by no-choice test; assay type: functional, organism-based
Spodoptera littoralis [10] = assay: Antifeedant activity against fifth instar Spodoptera littoralis L6 larvae at 100 ug/cm'2; assay type: functional; procedure, shortened: as §2
Aspergillus niger = assay: Antifungal activity against Aspergillus niger assessed as inhibition of mycelial growth at 0.5 mg/mL; assay type: functional; settings: read-out: GI
Procedure, shortened: (§3)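 Single-dose test at 0.5 mg/mL against the plant pathogens; activity estimated as percent mycelial growth inhibition.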

Fusarium verticillioides = assay: Antifungal activity against Fusarium moniliforme assessed as inhibition of mycelial growth at 0.5 mg/mL; assay type: functional; settings: read-out: GI; procedure, shortened: as §3

SMILES	Activity (Spodoptera littoralis [1]) [%]	Activity [2] [%]	Activity (Spodoptera littoralis [3]) [%]	Activity (Myzus persicae)	Activity (Spodoptera littoralis [4]) [%]	EC50 [5] [ug.cm'-2]	EC50 (Spodoptera littoralis [6]) [ug.cm'-2]	Activity [7] [%]	Activity [8] [%]	EC50 [9] [ug.cm'-2]	Activity (Spodoptera littoralis [10]) [%]	inhibition of growth at 500 µg/mL (Aspergillus niger) [%]	inhibition of growth at 500 µg/mL (Fusarium verticillioides) [%]
COC(=O)c1ccc(OC)c(C[C@@H]2C(C)(C)C(=O)C=C[C@@]2(C)O)c1	66.1	55.4	71.8	inactive	75.9	50	17.4	81.82	0	24.19			
COc1ccc(C(=O)O)cc1C[C@@H]1C(C)(C)C(=O)C=C[C@@]1(C)O (relative stereo)	126.2	37	0	inactive	113.1	> 50	> 100	56.1	0	50			
COC(=O)c1ccc2c(c1)C[C@@]1(O2)[C@@H](C)CC[C@@H](O)C1(C)C [FILIFOLINOL]	120.9	16.82		inactive	120.2	> 50	> 100	42.4	20	> 50	34.6	36	61
C[C@@H]1CC[C@@H]2C(C)(C)C[C@]3(C)CC=C[C@]123 [SILPHINENE]						0.27			24	2.7			
